Experiments:
[1] = molecular target: T1, Lysophosphatidylserine lipase ABHD12 (Mus musculus) (UniProt Q99LR1); conditions: Neuro2a, 3 nM
T1 sequence (whole entry): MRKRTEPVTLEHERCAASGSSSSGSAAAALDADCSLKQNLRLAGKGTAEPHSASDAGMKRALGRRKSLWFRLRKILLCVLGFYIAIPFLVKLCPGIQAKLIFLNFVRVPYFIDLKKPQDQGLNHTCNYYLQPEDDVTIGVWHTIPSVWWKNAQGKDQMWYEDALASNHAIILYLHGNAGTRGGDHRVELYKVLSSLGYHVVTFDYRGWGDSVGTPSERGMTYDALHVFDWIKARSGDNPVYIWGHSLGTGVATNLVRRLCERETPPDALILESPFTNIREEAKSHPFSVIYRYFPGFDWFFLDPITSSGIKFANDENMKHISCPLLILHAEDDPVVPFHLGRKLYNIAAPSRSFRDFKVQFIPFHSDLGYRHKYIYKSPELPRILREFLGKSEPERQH

[2] = molecular target: T2, sn-1-specific diacylglycerol lipase ABHD11 (Mus musculus) (UniProt Q8K4F5); conditions: Neuro2a, 3 nM
T2 sequence (whole entry): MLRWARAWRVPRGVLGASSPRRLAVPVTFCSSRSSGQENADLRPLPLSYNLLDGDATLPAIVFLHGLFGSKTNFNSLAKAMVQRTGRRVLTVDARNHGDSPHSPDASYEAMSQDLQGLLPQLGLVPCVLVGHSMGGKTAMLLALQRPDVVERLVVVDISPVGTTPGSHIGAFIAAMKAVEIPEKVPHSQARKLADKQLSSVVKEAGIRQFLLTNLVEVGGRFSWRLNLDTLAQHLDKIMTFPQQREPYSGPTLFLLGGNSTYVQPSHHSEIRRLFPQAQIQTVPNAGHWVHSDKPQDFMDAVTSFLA

[3] = molecular target: T3, Monoacylglycerol lipase ABHD6 (Mus musculus) (UniProt Q8R2Y0); experiment: Inhibition of ABHD6 in FP-rhodamine-labelled mouse brain membrane at 1 nM preincubated for 30 mins followed by FP-rhodamine labelling measured after 30 mins by gel-based competitive ABPP assay; assay type: tissue-based
T3 sequence (whole entry): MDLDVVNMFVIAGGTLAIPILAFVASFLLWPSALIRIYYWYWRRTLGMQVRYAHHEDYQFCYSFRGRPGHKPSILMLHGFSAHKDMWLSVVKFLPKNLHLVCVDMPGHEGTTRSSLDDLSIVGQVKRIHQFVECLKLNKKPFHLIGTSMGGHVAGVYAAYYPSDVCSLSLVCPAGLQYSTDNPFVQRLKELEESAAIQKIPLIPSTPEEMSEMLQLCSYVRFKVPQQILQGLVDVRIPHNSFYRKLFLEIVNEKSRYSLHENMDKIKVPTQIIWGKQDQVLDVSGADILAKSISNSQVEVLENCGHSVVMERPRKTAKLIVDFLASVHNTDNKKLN
How it was run: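 Mouse brain membrane proteome (1 mg/mL) preincubated with compound for 30 min at 37 °C, then labelled with FP-rhodamine or HT-01 (1 μM final) for 30 min at 37 °C. Quenched in SDS loading buffer, run on 10% SDS-PAGE and scanned for in-gel fluorescence. Bands assigned by gel migration.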

[4] = molecular target: Tissue-type plasminogen activator (Mus musculus) (UniProt P11214); conditions: Neuro2a, 3 nM
Tissue-type plasminogen activator (Mus musculus), sequence (P11214 whole entry): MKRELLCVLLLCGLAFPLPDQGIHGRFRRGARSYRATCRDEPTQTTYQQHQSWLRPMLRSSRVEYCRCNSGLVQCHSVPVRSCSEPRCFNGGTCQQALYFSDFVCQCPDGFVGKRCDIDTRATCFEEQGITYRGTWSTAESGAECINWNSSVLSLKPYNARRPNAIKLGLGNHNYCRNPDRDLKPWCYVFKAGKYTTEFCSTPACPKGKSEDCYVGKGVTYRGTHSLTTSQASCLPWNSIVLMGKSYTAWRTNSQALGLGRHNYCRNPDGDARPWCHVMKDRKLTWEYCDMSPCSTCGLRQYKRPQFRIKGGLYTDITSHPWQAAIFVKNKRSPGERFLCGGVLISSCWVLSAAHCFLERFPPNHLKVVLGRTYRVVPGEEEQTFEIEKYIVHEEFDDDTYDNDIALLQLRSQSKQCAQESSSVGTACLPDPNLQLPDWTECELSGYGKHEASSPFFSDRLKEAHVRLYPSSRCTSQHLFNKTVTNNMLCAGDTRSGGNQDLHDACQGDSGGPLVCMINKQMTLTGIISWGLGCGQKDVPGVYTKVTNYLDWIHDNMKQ

[5] = molecular target: T4, Retinoid-inducible serine carboxypeptidase (Mus musculus) (UniProt Q920A5); conditions: Neuro2a, 3 nM
T4 sequence (whole entry): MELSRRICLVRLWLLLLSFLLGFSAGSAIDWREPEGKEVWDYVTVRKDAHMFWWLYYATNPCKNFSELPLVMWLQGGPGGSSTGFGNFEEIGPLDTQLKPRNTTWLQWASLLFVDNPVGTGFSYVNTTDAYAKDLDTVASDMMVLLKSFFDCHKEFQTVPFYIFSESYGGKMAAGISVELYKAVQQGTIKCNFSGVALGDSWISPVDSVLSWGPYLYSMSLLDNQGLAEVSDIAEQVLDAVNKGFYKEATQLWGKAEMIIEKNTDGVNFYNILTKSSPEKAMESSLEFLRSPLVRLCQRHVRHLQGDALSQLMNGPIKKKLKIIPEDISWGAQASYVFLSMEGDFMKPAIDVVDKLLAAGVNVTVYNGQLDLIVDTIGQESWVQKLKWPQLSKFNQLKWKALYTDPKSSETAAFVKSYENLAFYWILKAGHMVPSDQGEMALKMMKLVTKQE

[6] = molecular target: Fatty acid synthase (Mus musculus) (UniProt P19096); conditions: Neuro2a, 3 nM
Fatty acid synthase (Mus musculus), sequence (P19096 whole entry): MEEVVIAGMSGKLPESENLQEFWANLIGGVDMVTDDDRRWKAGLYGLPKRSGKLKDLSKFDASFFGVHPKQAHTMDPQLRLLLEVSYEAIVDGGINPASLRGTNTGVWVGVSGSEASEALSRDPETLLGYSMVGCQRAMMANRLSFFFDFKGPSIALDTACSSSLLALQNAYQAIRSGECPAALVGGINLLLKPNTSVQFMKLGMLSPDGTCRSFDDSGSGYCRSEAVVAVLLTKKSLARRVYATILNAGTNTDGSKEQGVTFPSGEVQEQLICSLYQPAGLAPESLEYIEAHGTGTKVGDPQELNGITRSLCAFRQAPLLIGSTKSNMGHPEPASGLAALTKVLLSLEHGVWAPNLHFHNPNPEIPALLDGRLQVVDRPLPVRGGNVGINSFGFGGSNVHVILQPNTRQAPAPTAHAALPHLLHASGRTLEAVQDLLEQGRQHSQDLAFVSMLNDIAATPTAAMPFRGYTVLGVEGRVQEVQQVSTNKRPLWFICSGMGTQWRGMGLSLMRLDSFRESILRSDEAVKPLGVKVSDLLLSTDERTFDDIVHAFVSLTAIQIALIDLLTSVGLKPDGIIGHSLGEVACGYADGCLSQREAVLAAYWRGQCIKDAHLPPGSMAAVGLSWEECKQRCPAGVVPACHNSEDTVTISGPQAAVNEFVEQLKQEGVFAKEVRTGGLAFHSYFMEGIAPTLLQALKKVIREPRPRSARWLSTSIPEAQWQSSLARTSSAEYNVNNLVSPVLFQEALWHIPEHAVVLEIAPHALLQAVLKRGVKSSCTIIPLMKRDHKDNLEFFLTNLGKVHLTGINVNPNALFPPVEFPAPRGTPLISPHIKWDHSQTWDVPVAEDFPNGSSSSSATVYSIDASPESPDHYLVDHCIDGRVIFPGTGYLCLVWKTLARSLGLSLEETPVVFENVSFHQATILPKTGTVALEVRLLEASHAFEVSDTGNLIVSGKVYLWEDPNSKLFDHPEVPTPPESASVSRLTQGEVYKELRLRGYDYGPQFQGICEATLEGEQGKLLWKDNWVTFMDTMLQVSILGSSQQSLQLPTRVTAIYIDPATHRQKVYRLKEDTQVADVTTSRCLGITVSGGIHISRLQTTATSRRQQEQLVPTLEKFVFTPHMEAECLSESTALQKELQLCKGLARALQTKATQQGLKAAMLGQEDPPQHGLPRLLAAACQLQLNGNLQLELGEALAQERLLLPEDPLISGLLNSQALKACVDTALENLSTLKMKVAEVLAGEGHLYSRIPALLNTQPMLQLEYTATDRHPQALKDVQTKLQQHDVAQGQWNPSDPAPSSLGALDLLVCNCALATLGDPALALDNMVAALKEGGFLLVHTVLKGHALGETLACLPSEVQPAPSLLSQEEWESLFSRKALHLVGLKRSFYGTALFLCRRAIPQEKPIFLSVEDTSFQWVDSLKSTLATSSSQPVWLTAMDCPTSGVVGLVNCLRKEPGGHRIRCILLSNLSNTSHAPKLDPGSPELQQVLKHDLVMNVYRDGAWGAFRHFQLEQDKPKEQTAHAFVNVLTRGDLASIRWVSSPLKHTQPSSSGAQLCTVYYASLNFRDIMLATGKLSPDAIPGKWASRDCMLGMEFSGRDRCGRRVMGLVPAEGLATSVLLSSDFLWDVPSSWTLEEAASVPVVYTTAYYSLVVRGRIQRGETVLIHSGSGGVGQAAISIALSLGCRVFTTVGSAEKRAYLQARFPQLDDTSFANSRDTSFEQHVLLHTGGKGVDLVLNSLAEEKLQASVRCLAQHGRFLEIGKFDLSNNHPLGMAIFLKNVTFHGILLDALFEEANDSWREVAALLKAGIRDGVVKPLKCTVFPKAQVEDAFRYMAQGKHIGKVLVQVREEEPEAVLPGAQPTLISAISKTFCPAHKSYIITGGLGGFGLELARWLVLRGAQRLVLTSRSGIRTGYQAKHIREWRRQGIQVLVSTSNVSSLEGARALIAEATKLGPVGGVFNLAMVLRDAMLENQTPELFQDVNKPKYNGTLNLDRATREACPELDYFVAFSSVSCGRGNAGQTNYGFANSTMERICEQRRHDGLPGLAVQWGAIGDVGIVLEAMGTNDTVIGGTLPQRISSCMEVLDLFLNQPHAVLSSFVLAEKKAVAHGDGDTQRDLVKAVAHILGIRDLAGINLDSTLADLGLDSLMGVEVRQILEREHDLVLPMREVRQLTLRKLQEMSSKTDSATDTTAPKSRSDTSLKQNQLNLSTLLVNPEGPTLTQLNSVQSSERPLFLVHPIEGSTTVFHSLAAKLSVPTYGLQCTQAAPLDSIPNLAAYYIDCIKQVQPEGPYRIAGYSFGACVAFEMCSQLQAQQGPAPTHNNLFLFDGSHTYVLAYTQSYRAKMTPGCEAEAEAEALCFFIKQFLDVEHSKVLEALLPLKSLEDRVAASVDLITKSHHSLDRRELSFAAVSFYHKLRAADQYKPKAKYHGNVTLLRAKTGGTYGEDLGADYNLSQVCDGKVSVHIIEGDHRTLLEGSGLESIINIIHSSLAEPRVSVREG

[7] = molecular target: T5, Lon protease homolog, mitochondrial (Mus musculus) (UniProt Q8CGK3); conditions: Neuro2a, 3 nM
T5 sequence (whole entry): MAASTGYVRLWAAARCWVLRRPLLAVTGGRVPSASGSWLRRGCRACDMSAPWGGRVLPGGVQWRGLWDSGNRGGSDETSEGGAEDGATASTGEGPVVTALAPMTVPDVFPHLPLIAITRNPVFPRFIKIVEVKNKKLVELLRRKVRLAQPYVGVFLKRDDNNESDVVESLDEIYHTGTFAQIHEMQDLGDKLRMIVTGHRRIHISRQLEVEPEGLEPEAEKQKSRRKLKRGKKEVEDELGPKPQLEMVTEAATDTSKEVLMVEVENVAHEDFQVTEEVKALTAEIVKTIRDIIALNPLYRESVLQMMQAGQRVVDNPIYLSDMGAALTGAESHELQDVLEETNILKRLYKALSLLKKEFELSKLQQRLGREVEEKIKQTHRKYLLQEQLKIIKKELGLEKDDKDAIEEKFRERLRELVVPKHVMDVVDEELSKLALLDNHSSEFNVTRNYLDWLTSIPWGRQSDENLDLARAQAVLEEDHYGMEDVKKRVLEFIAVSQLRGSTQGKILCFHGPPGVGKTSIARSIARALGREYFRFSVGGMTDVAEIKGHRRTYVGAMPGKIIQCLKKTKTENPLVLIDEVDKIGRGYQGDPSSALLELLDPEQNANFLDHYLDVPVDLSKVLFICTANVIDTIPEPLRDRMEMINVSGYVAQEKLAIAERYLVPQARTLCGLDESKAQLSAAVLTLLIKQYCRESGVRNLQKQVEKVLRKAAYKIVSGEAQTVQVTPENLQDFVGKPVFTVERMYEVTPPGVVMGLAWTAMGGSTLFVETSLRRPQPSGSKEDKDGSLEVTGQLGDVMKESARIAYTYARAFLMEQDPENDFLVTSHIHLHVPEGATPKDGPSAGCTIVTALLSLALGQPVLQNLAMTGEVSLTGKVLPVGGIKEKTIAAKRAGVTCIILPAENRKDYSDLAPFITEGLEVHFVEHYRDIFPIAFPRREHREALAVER

| SMILES | inhibition [1] [%] | inhibition [2] [%] | inhibition [3] [%] | inhibition [4] [%] | inhibition [5] [%] | inhibition [6] [%] | inhibition [7] [%] |
| --- | --- | --- | --- | --- | --- | --- | --- |
| O=C(N1CCCCC1c1ccccc1)n1cc(-c2ccc(-c3cccc(CO)c3)cc2)nn1 (racemic) | < 50 | < 50 | 29 | < 50 | < 50 | < 50 | < 50 |
| O=C(O)c1cccc(-c2ccc(-c3cn(C(=O)N4CCCCC4Cc4ccccc4)nn3)cc2)c1 (racemic) | < 50 | < 50 | 62 | < 50 | < 50 | < 50 | < 50 |
| O=C(c1cccc(-c2ccc(-c3cn(C(=O)N4CCCCC4c4ccccc4)nn3)cc2)c1)N1CCCCC1 (racemic) | < 50 | < 50 | 51 | < 50 | < 50 | < 50 | < 50 |
